Laboratory results from ChEMBL document CHEMBL1156517, “Targeting thyroid hormone receptor-beta agonists to the liver reduces cholesterol and triglycerides and improves the therapeutic index” (Proc Natl Acad Sci U S A, 2007).

Legend:
[1] = Drug excretion in bile duct-canulated Sprague-Dawley rat bile at 10 mg/kg, iv; format: ADME, organism-based; design: dose 10 mg/kg, route intravenous; conditions: read-out: Activity
In short: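 Naïve and bile duct-cannulated SD rats (n = 3 per group) received 10 mg/kg i.v. Compound levels were measured in the collected bile and in plasma.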

[2] = AUC (0 to 24 hrs) in Sprague-Dawley rat at 10 mg/kg, iv; format: ADME, organism-based; design: time < 24 hr, dose 10 mg/kg, route intravenous; conditions: plasma
In short: (§1)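 Male SD rats, naïve or bile duct-cannulated (n = 3 per group), given MB07344 at 10 mg/kg i.v. MB07344 measured in plasma and in collected bile. AUC over 0–24 h taken from the plasma concentration–time profile.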

[3] = Drug excretion in Sprague-Dawley rat feces at 2 mg/kg, iv after 96 hrs; format: ADME, organism-based; design: dose 2 mg/kg, route intravenous; conditions: faeces, read-out: Activity
In short: (§2)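 Mass balance used male SD rats (n = 6) given [³H]-labelled compound (2 mg/kg, 45.5 mCi/mmol) as an i.v. bolus. Cumulative radioactivity in urine, wash and feces was monitored at 0, 12, 24, 48, 72 and 96 h.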

[4] = Clearance in Sprague-Dawley rat at 5 mg/kg, iv; format: ADME, organism-based; design: dose 5 mg/kg, route intravenous; conditions: in vivo
In short: (§3)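 Male SD rats received a 5 mg/kg i.v. dose. Parameters were derived from the plasma concentration–time profile of the parent and its active metabolite.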

[5] = Drug excretion in Sprague-Dawley rat urine at 2 mg/kg, iv after 96 hrs; format: ADME, organism-based; design: dose 2 mg/kg, route intravenous; conditions: read-out: Activity; in short: as §2
[6] = Cmax in Sprague-Dawley rat at 5 mg/kg, iv; format: ADME, organism-based; design: dose 5 mg/kg, route intravenous; conditions: in vivo; in short: as §3
[7] = AUC (0 to 24 hrs) in Sprague-Dawley rat at 5 mg/kg, iv; format: ADME, organism-based; design: time < 24 hr, dose 5 mg/kg, route intravenous; conditions: plasma
In short: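 Male SD rats received MB07344 at 5 mg/kg i.v. Pharmacokinetic parameters, including AUC over 0–24 h, were derived from the temporal plasma concentration profile of MB07344.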

Hepatocyte = assay: Cmax per10'6 cells in Sprague-Dawley rat hepatocytes at 10 uM; format: ADME, Liver; design: dose 10 uM
In short: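 Freshly isolated rat hepatocytes were incubated with compound. Intracellular levels of the active phosphonate were followed over time and expressed per 10⁶ cells, giving Cmax and tmax.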

[8] = Half life in Sprague-Dawley rat at 5 mg/kg, iv; format: ADME, organism-based; design: dose 5 mg/kg, route intravenous; conditions: in vivo
In short: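 Male SD rats given a single 5 mg/kg i.v. dose. Half-life derived from the plasma concentration–time profile of the parent compound.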

[9] = biological target: Thyroid hormone receptor alpha (Homo sapiens, UniProt P10827); assay: Displacement of [125I]T3 from recombinant thyroid hormone receptor alpha expressed in sf9 cells by scintillation proximity assay
Chain of Thyroid hormone receptor alpha (P10827 whole entry): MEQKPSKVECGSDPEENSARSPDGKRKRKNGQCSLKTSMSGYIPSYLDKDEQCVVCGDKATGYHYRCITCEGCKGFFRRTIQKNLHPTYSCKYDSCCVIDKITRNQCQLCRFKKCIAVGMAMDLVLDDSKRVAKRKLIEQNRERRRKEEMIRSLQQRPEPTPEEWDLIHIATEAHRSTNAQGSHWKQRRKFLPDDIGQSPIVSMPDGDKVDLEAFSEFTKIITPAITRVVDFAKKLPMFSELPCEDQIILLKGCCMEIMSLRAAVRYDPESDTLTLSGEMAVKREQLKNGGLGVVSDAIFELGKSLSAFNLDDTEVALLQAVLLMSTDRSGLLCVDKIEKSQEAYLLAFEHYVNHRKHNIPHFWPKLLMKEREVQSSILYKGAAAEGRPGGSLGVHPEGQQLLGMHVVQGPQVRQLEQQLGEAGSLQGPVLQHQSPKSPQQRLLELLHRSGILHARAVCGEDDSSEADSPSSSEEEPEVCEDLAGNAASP

[10] = biological target: Thyroid hormone receptor beta (Homo sapiens, UniProt P10828); assay: Displacement of [125I]T3 from recombinant thyroid hormone receptor beta expressed in sf9 cells by scintillation proximity assay
Chain of Thyroid hormone receptor beta (P10828 whole entry): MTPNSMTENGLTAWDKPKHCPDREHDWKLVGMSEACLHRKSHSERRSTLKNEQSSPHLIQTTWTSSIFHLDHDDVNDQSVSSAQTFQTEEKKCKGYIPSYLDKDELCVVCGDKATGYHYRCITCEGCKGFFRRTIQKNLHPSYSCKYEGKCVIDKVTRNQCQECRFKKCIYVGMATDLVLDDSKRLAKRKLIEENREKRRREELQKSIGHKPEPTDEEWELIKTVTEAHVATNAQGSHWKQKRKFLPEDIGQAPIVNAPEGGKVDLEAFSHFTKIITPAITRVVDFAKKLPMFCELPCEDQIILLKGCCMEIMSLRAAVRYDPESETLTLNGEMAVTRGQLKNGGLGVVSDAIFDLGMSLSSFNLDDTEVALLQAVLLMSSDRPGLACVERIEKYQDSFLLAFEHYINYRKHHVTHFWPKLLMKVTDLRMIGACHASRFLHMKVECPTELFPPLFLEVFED

[11] = Volume of distribution in Sprague-Dawley rat at 5 mg/kg, iv; format: ADME, organism-based; design: dose 5 mg/kg, route intravenous; conditions: in vivo
[12] = AUC (0 to 24 hrs) in bile-diverted Sprague-Dawley rat at 10 mg/kg, iv; format: ADME, organism-based; design: time < 24 hr, dose 10 mg/kg, route intravenous; conditions: plasma; in short: as §1
[13] = Inhibition of CYP3A in Sprague-Dawley rat liver microsome at 10 uM; format: ADME; conditions: microsomes

Cc1cc(OCP(=O)(O)O)cc(C)c1Cc1ccc(O)c(C(C)C)c1 [MB07344]
dose excreted [1]: 50% | AUC(0-t) at 24 h [2]: 35100 ng·h/mL | dose excreted at 96 h [3]: 98% | clearance [4]: 4.67 mL/min/kg | dose excreted at 96 h [5]: 2% | Cmax [6]: 40400 ng/mL | AUC(0-t) at 24 h [7]: 16600 ng·h/mL | Cmax (Hepatocyte): 1.77 nmol | half-life [8]: 1.27 h | Ki [9]: 35.2 nM | Ki [10]: 2.17 nM | Vd [11]: 0.39 L/kg | AUC(0-t) at 24 h [12]: 48100 ng·h/mL | Activity [13]: Not Active
